This data set can be described thus: Toxicity liver stage against HepG2, at 10uM. It is filed as cell-based. Set-up: test concentration 10 uM, cell line HepG2-A16-CD81EGFP. Conditions: human, HepG2-A16-CD81EGFP cells; read-out: INHIBITION
The method in brief: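 Uninfected HepG2-A16-CD81EGFP cells, 3 × 10^3 per well, 1536-well, plated on prespotted compound at 10 μM final, parasite-free screening media added to match infected plates; puromycin 10 μM positive, DMSO 0.5% negative; run in parallel with 48 h PbLuc assay at 37 °C, 5% CO2; viability by CellTiter-Glo luminescence, normalized to controls.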
`Cc1cc(=O)[nH]c(NCCNC(=O)c2ccccc2N2CCCC2)n1`: the cytotoxicity at 10 µM was 0.998%.
Turning to `Cc1c[nH]c(C2COCCN2S(=O)(=O)c2cn[nH]c2)n1` (stereo not given), the cytotoxicity at 10 µM was -22.8%.
As for `COc1nc(C)ccc1CNC(=O)NC(c1ncc(C)s1)C1CC1` (stereo not given), the cytotoxicity at 10 µM was -2.3%.
Next, `CC(C)(C)c1c[nH]c([C@@H]2COCCN2C2CCC2)n1`: 5.99%; `CN(C)C(=O)N1Cc2ncn(C)c2C(COCC2CCOCC2)C1` (stereo not given): -69.9%.
For `CCn1ncc2c1C(COC)CN(c1ncc(F)cn1)C2` (stereo not given) the value was 14.6%; for `COc1cccc(CN2CCCCCC2c2cccc(F)c2)c1O` (stereo not given), 5.02%.
For `CCN(CC)Cc1ccc(C(=O)NC2CCc3ccccc32)o1` (stereo not given) the value was -3.97%; for `C=C(C)COc1cccc(CN(C)C(C)c2nccs2)c1` (stereo not given), -49.2%; for `CCOC(=O)C1(Cc2ccc(Cl)cc2)CCN(Cc2ncc[nH]2)CC1`, -2.36%.
Regarding `CC(C)N1CC2(CCC1=O)CCN(C(=O)c1cc(F)ccc1Cl)CC2`, the cytotoxicity at 10 µM stood at 0.247%.
Next, `O=C(c1cscn1)N1CC[C@]2(C[C@@H](OCCN3CCCC3)CO2)C1`: 0.462%; `Cc1nccn1CCC1CCNCC1`: -2.36%.
As for `CN1CC(=O)N(c2ccccc2)CC12CCN(C(=O)CC1CC1)C2` (stereo not given), the cytotoxicity at 10 µM was 0.972%.
As for `O=C(NCC1CCC(c2ccnc3ncnn23)CC1)c1ccccn1` (stereo not given), the cytotoxicity at 10 µM was 3.64%.
Next, `CNc1ncc(CN2CCCC2c2[nH]ncc2C(=O)N(C)C)cn1` (stereo not given): 2.91%; `O=C(O)[C@@H]1CN(Cc2c[nH]c(CC3CCCC3)n2)C[C@H]1c1ccccn1`: 3.86%; `Cc1cccc2c1cnn2CCCNC(=O)CCCC(=O)O`: -11.1%.
On to `CC1c2ncc(Cn3cncn3)n2CCN1CC1CCOCC1` (stereo not given), for which the cytotoxicity at 10 µM was found to be 2.84%.
On to `COCCn1cc(CCC(=O)Nc2c(C)nn(C)c2C)c2ccccc21`, for which the cytotoxicity at 10 µM was -177%.
Turning to `CCN(CC)C(=O)c1nnn(-c2ccc(C)cc2)c1C1CC1`, the cytotoxicity at 10 µM was -8.35%.
On to `O=C1NCC2(CCCN(CCc3ccccc3)C2)Oc2ccccc21` (stereo not given), for which the cytotoxicity at 10 µM amounted to 2.93%.
For the compound `O=C(Cc1ccccc1Cl)NCC1CCN(Cc2ccsc2)CC1`, the cytotoxicity at 10 µM is -9.12%.
As for `O=C(NCc1nncn1-c1ccccc1)C1CCCCC1`, the cytotoxicity at 10 µM is -22.1%.
Next, `NCCC(=O)N1CCC2(CC1)CN(C(=O)Cc1ccc(Cl)cc1)CCO2`: 2.24%; `O=C(NC[C@H]1OC[C@@H](NCc2ccccc2)[C@@H]1O)Nc1ccc(F)cc1`: -10.8%; `CC1CCN(c2ncc(C#N)c(N)n2)CC1`: 15.5%.
For `CN(CCO)C[C@@H]1CN(C2CCN(c3ccccc3Cl)CC2)C[C@@H]1CO`, the cytotoxicity at 10 µM was -9.22%.
For `Cc1nc(CN2C(=O)CCC23CCN(Cc2ccccn2)CC3)cs1` the value was -2.71%; for `N#Cc1ccc(Cl)cc1N1CCC(OC2CCOCC2)CC1`, 3.99%.
Regarding `CC(C)Oc1cccc(C(O)CNC(=O)NCc2cccs2)c1` (stereo not given), the cytotoxicity at 10 µM was -2.79%.
Take `CCCNC(=O)CCC(=O)n1nc(C)c2ccccc21`: the cytotoxicity at 10 µM is 1.23%.
For `CC(=O)c1c(F)cccc1N1CCC(Cc2cccnc2)CC1` the value was 43.6%.
With `Cn1cnnc1SC1CCc2ccccc2NC1=O` (stereo not given), the cytotoxicity at 10 µM is -0.373%.
For `O=C(Cc1ccc2c(c1)CCO2)N1CCCCC1Cn1cccn1` (stereo not given), the cytotoxicity at 10 µM was -12.8%.
Next, `Cc1cc(CSC2CCCN(c3cnn(C)c3)C2=O)no1` (stereo not given): 29.7%; `O=C(c1cccnc1)N1CCN(c2ccnc3ccsc23)CC1`: 5.77%; `CCS(=O)(=O)NCCCNCc1c(C)nn(C)c1N(C)C`: -9.66%.
Next, `CCn1cc(NC(=O)C2CCN(CCOC(C)C)CC2)cn1`: -5.4%.
On to `COCCN(CCN(C)C)C(=O)NC1CCc2ccccc2C1` (stereo not given), for which the cytotoxicity at 10 µM is -5.17%.
